Reference: ChEMBL document CHEMBL3244133, “Synthesis and biological activities of some uronic acids, uronates, uronamides, and urononitriles of pyrimidine nucleosides” (J Med Chem, 1978)
Activity calls are given as the source filed them. No cut-off for these calls is given here.

Columns and labels:
[1] = Competitive inhibition of HSV-1 pyrimidine deoxythymidine kinase using 2-[14C]deoxythymidine as substrate; parameters: species or system Human alphaherpesvirus 1
Outline: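 HSV-1 encoded pyrimidine deoxyribonucleoside kinase, purified from LMTK⁻ cells. Assay at 37 °C in 50 mM Tris pH 7.8 with 3 mM ATP·Mg²⁺, 0.3 mg/mL BSA, 0.3 mM 2-mercaptoethanol and 2% glycerol. Substrate was varied [2-¹⁴C]deoxythymidine plus analogue. Reaction was started with enzyme; aliquots were taken over time and phosphorylated product measured. Ki came from double-reciprocal plots.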

[2] = Retention time of the compound by liquid chromatography; type: physicochemical
Outline: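 Reverse-phase HPLC with a methanol-water gradient, separating uronic acids from the parent pyrimidine bases and nucleosides.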

Enterococcus faecium [3] = test: Antimicrobial activity against Streptococcus faecium assessed as growth inhibition at 400 uM after 15 to 17 hrs by turbidity assay in presence of 4.53 nM folic acid; type: functional
Outline: (§1)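 S. faecium (ATCC 8043), washed and resuspended in saline to 100 Klett units, then diluted 10-fold as inoculum. Test compound was added to basal medium with deoxythymidine (7 μM final) or folic acid (4.53 nM final). Incubation was 15-17 h at 37 °C. Growth was taken as the turbidity change before versus after incubation, read on a Klett colorimeter with a red filter (640-700 nm).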

[4] = Antiviral activity against HSV1 CL101 infected in African green monkey Vero cells assessed as inhibition of plaque formation at 10 uM after 40 hrs relative to control; type: functional, Herpes simplex virus (type 1 / strain CL101); details: Human alphaherpesvirus 1, Vero
Enterococcus faecium [5] = test: Antimicrobial activity against Streptococcus faecium assessed as growth inhibition at 400 uM after 15 to 17 hrs by turbidity assay in presence of 7 uM deoxythymidine; type: functional; outline: as §1
L1210 = test: Inhibition of deoxythymidylate synthetase in mouse L1210 cells at 250 uM; type: cell-based
Lacticaseibacillus casei = test: Inhibition of Lactobacillus casei deoxythymidylate synthetase at 250 uM
[6] = Antiviral activity against HSV1 CL101 infected in African green monkey Vero cells assessed as inhibition of plaque formation at 50 uM after 40 hrs relative to control; type: functional, Herpes simplex virus (type 1 / strain CL101); details: Human alphaherpesvirus 1, Vero
Enterococcus faecium [7] = test: Antimicrobial activity against Streptococcus faecium after 15 to 17 hrs by turbidity assay; type: functional; details: read-out: ED50 (the source's name); outline: as §1
[8] = Dissociation constant, pKa of the compound; type: physicochemical
[9] = Antiviral activity against HSV1 CL101 infected in African green monkey Vero cells assessed as inhibition of plaque formation at 400 uM after 40 hrs relative to control; type: functional, Herpes simplex virus (type 1 / strain CL101); details: Human alphaherpesvirus 1, Vero
CCRF S-180 [10] = test: Cytotoxicity against mouse S180 cells at 400 uM after 18 to 42 hrs relative to control; type: functional
Enterococcus faecium [11] = test: Antimicrobial activity against Streptococcus faecium assessed as concentration required for maximum growth inhibition after 15 to 17 hrs by turbidity assay; type: functional; outline: as §1
[12] = Antiviral activity against HSV1 CL101 infected in African green monkey Vero cells assessed as inhibition of plaque formation at 40 uM after 40 hrs relative to control; type: functional, Herpes simplex virus (type 1 / strain CL101); details: Human alphaherpesvirus 1, Vero
CCRF S-180 [13] = test: Cytotoxicity against mouse S180 cells at 0.001 uM after 18 to 42 hrs relative to control; type: functional
[14] = Antiviral activity against HSV1 CL101 infected in African green monkey Vero cells assessed as inhibition of plaque formation at 0.1 uM after 40 hrs relative to control; type: functional, Herpes simplex virus (type 1 / strain CL101); details: Human alphaherpesvirus 1, Vero
CCRF S-180 [15] = test: Cytotoxicity against mouse S180 cells at 5 uM after 18 to 42 hrs relative to control; type: functional
[16] = Antiviral activity against HSV1 CL101 infected in African green monkey Vero cells assessed as inhibition of plaque formation at 200 uM after 40 hrs relative to control; type: functional, Herpes simplex virus (type 1 / strain CL101); details: Human alphaherpesvirus 1, Vero

COC(=O)[C@H]1O[C@@H](n2cc(C)c(=O)[nH]c2=O)C[C@@H]1O
Ki [1]: 4 µM

O=C(O)[C@H]1O[C@@H](n2cc(Br)c(O)nc2=O)C[C@@H]1O
Ki [1]: 2.7 µM | Retention_time [2]: 2.56 min

CC(=O)O[C@H]1C[C@H](n2cc(F)c(=O)[nH]c2=O)O[C@@H]1C(N)=O
Ki [1]: 960 µM

O=c1[nH]c(=O)n([C@H]2C[C@H](O)[C@@H](CO)O2)cc1Br [BROXURIDINE]
Ki [1]: 0.2 µM | Retention_time [2]: 12.16 min | inhibition (INH) (Enterococcus faecium [3]): 91% | inhibition at 10 µM [4]: 99.6% | inhibition (INH) (Enterococcus faecium [5]): 76%

N#C[C@H]1O[C@@H](n2cc(F)c(=O)[nH]c2=O)C[C@@H]1O
inhibition (L1210): inactive | Ki [1]: 75 µM | inhibition (Lacticaseibacillus casei): inactive

O=c1[nH]cc(I)c(=O)[nH]1
Retention_time [2]: 8.85 min

O=c1[nH]cc(Br)c(=O)[nH]1 [5-BROMOURACIL]
Retention_time [2]: 7.69 min

O=c1[nH]c(=O)n([C@H]2C[C@H](O)[C@@H](CO)O2)cc1I [IDOXURIDINE]
Ki [1]: 0.2 µM | inhibition at 50 µM [6]: 99.7% | Retention_time [2]: 14.41 min | inhibition (INH) (Enterococcus faecium [3]): 71% | inhibition (INH) (Enterococcus faecium [5]): 12%

COC(=O)[C@H]1O[C@@H](n2ccc(=O)[nH]c2=O)C[C@@H]1O
Ki [1]: 500 µM

O=c1ccn([C@H]2C[C@H](O)[C@@H](CO)O2)c(=O)[nH]1 [DEOXYURIDINE]
Ki [1]: 9.5 µM | EC50 (Enterococcus faecium [7]): 37 µM | pKa [8]: 9.3

N#C[C@H]1O[C@@H](n2cc(I)c(O)nc2=O)C[C@@H]1O
inhibition at 400 µM [9]: 74% | Ki [1]: 1.3 µM | inhibition at 400 µM (CCRF S-180 [10]): 0% | inhibition (INH) (Enterococcus faecium [3]): 14% | inhibition (INH) (Enterococcus faecium [5]): 0%

Nc1nc(=O)n([C@H]2C[C@H](O)[C@@H](CO)O2)cc1Br
Retention_time [2]: 16.53 min

CC(=O)O[C@H]1C[C@H](n2cc(I)c(=O)[nH]c2=O)O[C@@H]1C#N
Ki [1]: 18 µM

NC(=O)[C@H]1O[C@@H](n2ccc(O)nc2=O)C[C@@H]1O (stereo in doubt; 19) [listing 1 of 2 here]
inhibition at 400 µM [9]: 0% | Activity (Enterococcus faecium [11]): 600 µM | inhibition at 400 µM (CCRF S-180 [10]): 0% | EC50 (Enterococcus faecium [7]): 200 µM | inhibition (INH) (Enterococcus faecium [3]): 22% | inhibition (INH) (Enterococcus faecium [5]): 71%

CC(=O)O[C@H]1C[C@H](n2cc(C)c(=O)[nH]c2=O)O[C@@H]1CO
Ki [1]: 58 µM

CC(=O)O[C@H]1C[C@H](n2cc(Br)c(=O)[nH]c2=O)O[C@@H]1C(N)=O
Ki [1]: 192 µM

COC(=O)[C@H]1O[C@@H](n2cc(I)c(=O)[nH]c2=O)C[C@@H]1O
Ki [1]: 1.5 µM

Nc1nc(=O)n([C@H]2C[C@H](O)[C@@H](CO)O2)cc1I [IBACITABINE]
Retention_time [2]: 19.87 min

CC(=O)O[C@H]1C[C@H](n2cc(Br)c(=O)[nH]c2=O)O[C@@H]1C#N
Ki [1]: 28 µM

O=C(O)[C@H]1O[C@@H](n2cc(F)c(=O)[nH]c2=O)C[C@@H]1O [RIBOFURANURONIC ACID]
inhibition (L1210): inactive | inhibition (Lacticaseibacillus casei): inactive

NC(=O)[C@H]1O[C@@H](n2cc(I)c(O)nc2=O)C[C@@H]1O
inhibition at 400 µM [9]: 96% | Ki [1]: 1 µM | inhibition at 40 µM [12]: 78% | inhibition at 400 µM (CCRF S-180 [10]): 0% | inhibition (INH) (Enterococcus faecium [3]): 28% | inhibition (INH) (Enterococcus faecium [5]): 0%

NC(=O)[C@H]1O[C@@H](n2ccc(O)nc2=O)C[C@@H]1O (stereo in doubt; 19) [listing 2 of 2 here]
inhibition (L1210): inactive | inhibition (Lacticaseibacillus casei): inactive

Nc1ccn([C@@H]2O[C@H](C(=O)O)[C@@H](O)[C@@H]2O)c(=O)n1
inhibition at 400 µM [9]: 0% | Retention_time [2]: 2.56 min | inhibition at 400 µM (CCRF S-180 [10]): 76% | inhibition (INH) (Enterococcus faecium [3]): 0% | inhibition (INH) (Enterococcus faecium [5]): 0%

Nc1ccn([C@H]2C[C@H](O)[C@@H](CO)O2)c(=O)n1 [DOXECITINE]
EC50 (Enterococcus faecium [7]): 50 µM

Cc1cn([C@H]2C[C@H](O)[C@@H](C(=O)O)O2)c(=O)[nH]c1=O [5'-CARBOXY THYMIDINE]
Ki [1]: 5.4 µM

O=c1[nH]c(=O)n([C@H]2C[C@H](O)[C@@H](CO)O2)cc1F [FLOXURIDINE]
Ki [1]: 1.5 µM | Retention_time [2]: 7.93 min | inhibition (INH) (Enterococcus faecium [3]): 95% | inhibition at 0.001 µM (CCRF S-180 [13]): 95% | inhibition at 0.1 µM [14]: 88% | inhibition (INH) (Enterococcus faecium [5]): 96%

NC(=O)[C@H]1O[C@@H](n2cc(F)c(=O)[nH]c2=O)C[C@@H]1O
inhibition (L1210): inactive | Ki [1]: 18 µM | inhibition (Lacticaseibacillus casei): inactive

CC(=O)O[C@H]1C[C@H](n2cc(I)c(=O)[nH]c2=O)O[C@@H]1C(N)=O
Ki [1]: 20 µM

Cc1cn([C@H]2C[C@H](O)[C@@H](C(N)=O)O2)c(=O)[nH]c1=O
Ki [1]: 1.6 µM

Nc1nc(=O)n([C@H]2C[C@H](O)[C@@H](C(=O)O)O2)cc1Br
Retention_time [2]: 3.05 min

Cc1cn([C@H]2C[C@H](O)[C@@H](CO)O2)c(=O)[nH]c1=O [DOXRIBTIMINE]
EC50 (Enterococcus faecium [7]): 11 µM | pKa [8]: 9.8

O=c1[nH]cc(F)c(=O)[nH]1 [FLUOROURACIL]
Retention_time [2]: 5.29 min

O=C(O)[C@H]1O[C@@H](n2ccc(=O)[nH]c2=O)C[C@@H]1O
Ki [1]: 500 µM

N#C[C@H]1O[C@@H](n2cc(Br)c(=O)[nH]c2=O)C[C@@H]1O
Ki [1]: 1.8 µM

Nc1ccn([C@@H]2O[C@H](CO)[C@@H](O)[C@@H]2O)c(=O)n1 [CYTARABINE]
Retention_time [2]: 2.07 min | inhibition at 5 µM (CCRF S-180 [15]): 98% | inhibition at 200 µM [16]: 91%

O=c1[nH]c(=O)n([C@H]2C[C@H](O)[C@@H](CF)O2)cc1I
Ki [1]: 1.5 µM

Nc1nc(=O)n([C@H]2C[C@H](O)[C@@H](C(=O)O)O2)cc1I
Retention_time [2]: 3.35 min

NC(=O)[C@H]1O[C@@H](n2cc(Br)c(O)nc2=O)C[C@@H]1O
inhibition at 400 µM [9]: 92% | Ki [1]: 0.8 µM | inhibition at 40 µM [12]: 42% | inhibition at 400 µM (CCRF S-180 [10]): 0% | inhibition (INH) (Enterococcus faecium [3]): 0% | inhibition (INH) (Enterococcus faecium [5]): 0%

COC(=O)[C@H]1O[C@@H](n2cc(Br)c(=O)[nH]c2=O)C[C@@H]1O
Ki [1]: 2.9 µM

O=C(O)[C@H]1O[C@@H](n2cc(I)c(O)nc2=O)C[C@@H]1O
Ki [1]: 4.2 µM | Retention_time [2]: 2.97 min

NC(=O)[C@H]1O[C@@H](n2ccc(O)nc2=O)C[C@@H]1O (stereo in doubt)
Ki [1]: 310 µM | Activity (Enterococcus faecium [11]): 600 µM

COC(=O)[C@H]1O[C@@H](n2cc(F)c(O)nc2=O)C[C@@H]1O
inhibition at 400 µM [9]: 0% | inhibition (L1210): inactive | Ki [1]: 410 µM | inhibition at 400 µM (CCRF S-180 [10]): 32% | inhibition (INH) (Enterococcus faecium [3]): 0% | inhibition (Lacticaseibacillus casei): inactive | inhibition (INH) (Enterococcus faecium [5]): 0%
